# Variants at the floor of the assay were thinned out.
# B1: tRNA (parent)
# chain: GUUCCGUUGGCGUAAUGGUAACGCGUCUCCCUCCUAAGGAGAAGACUGCGGGUUCGAGUCCCGUACGGAACG
# Variants of: B1
# Assay: yeast fitness relative to wild type (ratio to wild type); higher = fitter; tRNA-Arg(CCU), competitive growth, 37 C, YPD
# In short: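 Genotype frequency changes were the basis for Darwinian fitness relative to wild type. The frequencies came from 100-nucleotide paired-end sequencing of gene amplicons from the start population and each end population of pooled yeast strains with tRNA-Arg(CCU) gene variants at the native locus. Competition ran in YPD at 37°C for 24 hours in six replicates, genotypes needed ≥ 100 starting reads, and estimates < 0.5 were set to 0.5.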
row,Variant,yeast fitness
1,G67U G68C,0.773
2,G56C A57U G58A,≤ 0.5
3,G58C C61A A69U,0.55
4,A57U G68C,0.652
5,U64C A70C,0.967
6,A65C G68C,0.778
7,G56C A65G A70U,0.587
8,A57U U59A A65C,≤ 0.5
9,A57C G67C,0.707
10,C62G G63A,0.796
11,C60G C66G A70C,≤ 0.5
12,G56C A57C C61G,≤ 0.5
13,C66A G68A,0.695
14,C62U C66U,1.06
15,A57C C60U A69C,≤ 0.5
16,A57U A70U,0.69
17,A57C A70G,0.664
18,C61A C62U A65U A69C,0.52
19,C61A A65U,0.604
20,C61A G68A,0.716
21,G68U A69C,0.817
22,C61U A69C,0.882
23,A57C C61G A69C,≤ 0.5
24,C61G G63A A70U,0.562

row,Variant,yeast fitness
1,G63C A65C C66A,≤ 0.5
2,C60G G67A,0.584
3,C61G G63C G68A,≤ 0.5
4,A65G C66A,0.716
5,A65G C66U,0.993
6,G67C G68U,0.676
7,A65U C66U,0.818
8,G56C C61U,0.747
9,C66G G67U,0.63
10,C66G G67C,0.733
11,A57G C60U G68C,0.527
12,A57G U64C A65C,0.506
13,A65U G67C,0.64
14,G58A A69U,0.986
15,A57G A70G,0.889
16,G58C A69U,0.846
17,G58C G63A,0.873
18,C62U A65U G67A,0.532
19,C60A G68C,0.734
20,C62G A65U,0.75
21,G58C G67C,1.17
22,G58C G67A,0.807
23,U64A A69U,0.834
24,C61U A65U,0.724

row,Variant,yeast fitness
1,C62A C66U,0.694
2,C62A C66G,0.718
3,C60A G67C,0.654
4,C60G G68A,0.695
5,C62U G67C,0.917
6,C61G G67U,0.61
7,A57G A65G C66U,0.65
8,G63A C66A,0.72
9,C60A A69G,0.56
10,U59A C60U,0.74
11,C60U C62G A70G,0.521
12,C62A A70C,0.955
13,A57U C62A,0.629
14,A57C U64G C66U,≤ 0.5
15,A57C U64G,0.512
16,G56C A69C A70U,0.605
17,G58A G67C,0.988
18,A65G A69C,0.984
19,G58C C61A A65U,≤ 0.5
20,C61U A69U A70U,0.678
21,A57U A65C C66G,≤ 0.5
22,C66U A70U,0.923
23,U59G G63C,0.639
24,A57G C66U,0.816

row,Variant,yeast fitness
1,G63A A65U,0.945
2,C61A G67C,0.664
3,G67A G68C,0.819
4,A57G A65G,1.02
5,A57G A69G A70G,0.704
6,G58A G68C,1.01
7,A57U A65G,0.753
8,C62U U64C,1.02
9,U59G,1.01
10,U59A,0.973
11,U59C,1
12,U64G,0.993
13,U64C,0.985
14,U64A,0.972
15,C62U A65C A70C,0.619
16,A65C A70C,1.03
17,C62A A65U,0.772
18,G67U A69U,0.887
19,U59A G63A,0.872
20,C61G C66G,0.625
21,U59A A70C,0.741
22,A57C C60A,≤ 0.5
23,C60U A69C,0.713
24,C60U A69G,0.572

row,Variant,yeast fitness
1,C61G A69U,0.635
2,G67C,0.986
3,G67A,0.951
4,G67U,0.918
5,G58A A70U,0.955
6,C62U G63C U64C,0.789
7,A65U A70G,1.05
8,U59A C66A,0.63
9,U59A A65U,0.636
10,A57C A65C A70C,0.571
11,C61G C62U,0.613
12,G56C A69U A70U,≤ 0.5
13,G63A C66G A69G,≤ 0.5
14,U59G C66A,0.62
15,G63A G67A,0.693
16,G63A A69G,0.878
17,G63A A69C,0.941
18,U59G C60U,0.63
19,U59G C60G,0.638
20,A57C,0.62
21,A57U,0.731
22,A57G,0.998
23,U59C A70G,1.01
24,G58A C66U G67U,0.543

row,Variant,yeast fitness
1,G58C C66U,0.982
2,C61U G68C,0.68
3,C61U G68U,0.639
4,C61U G68A,0.711
5,C62G G67C,0.614
6,G58C C62G,0.755
7,C62U A70G,0.997
8,G63A A70U,0.816
9,G63A A70C,0.973
10,G58A C62U A69C,1.1
11,G63U A69U,0.83
12,C60U C61G,0.643
13,A57U A69G,0.665
14,C60A U64A,0.561
15,A57G U59C A69U,0.748
16,G56U A69C,0.717
17,G56C G58A,0.607
18,G56C G58C,0.563
19,U59C G68A,0.817
